{"data": "Assay results collected from several papers", "target": "Mitogen-activated protein kinase kinase kinase 11 (MAP3K11, Homo sapiens, UniProt Q16584)", "note": "Lines come from different studies, so protocols differ."}
{"SMILES": "N#Cc1ccc(Nc2ccc3[nH]c(=O)[nH]c3c2)c(Cl)c1", "read-out": "cell-free assay", "method": "competition with immobilised ligand", "tested at": "1 µM", "quantity": "remaining binding", "value": "100%"}
{"SMILES": "NS(=O)(=O)c1ccc(CNc2nc(Nc3cccc(CN4CCOCC4)c3)ncc2Br)cc1", "read-out": "enzyme activity", "action": "inhibitor", "method": "radiometric", "tested at": "1 µM", "quantity": "remaining activity", "value": "34%"}
{"SMILES": "O=C1Nc2ccc(Cl)cc2C1=Cc1cc(Cl)c(O)c(Cl)c1", "read-out": "cell-free assay", "tested at": "0.5 µM", "quantity": "remaining signal", "value": "60.4%"}
{"SMILES": "CN1CC(Oc2cnc(C#N)cc2-c2ccn3nc(NC(=O)C4CC4)cc3c2)C1", "read-out": "enzyme activity", "action": "inhibitor", "tested at": "1 µM", "quantity": "inhibition", "value": "5%"}
{"SMILES": "Cc1c(C(=O)O)cc(-c2ccc(C3CCNCC3)cc2)c2ccc(-c3ccc(C(F)(F)F)cc3)cc12", "read-out": "binding", "method": "competition with immobilised ligand", "tested at": "1 µM", "quantity": "remaining binding", "value": "100%"}
{"SMILES": "Cc1nn(CC(F)(F)F)cc1Nc1nccc(NCCCNC(=O)C2CCC2)n1", "read-out": "enzyme activity", "action": "inhibitor", "method": "radiometric", "tested at": "1 µM", "quantity": "remaining activity", "value": "106%"}
{"SMILES": "C[C@H]1CCN(c2nccc(-c3cnn4ncccc34)n2)C1", "read-out": "binding", "tested at": "1 µM", "quantity": "remaining binding", "value": "93%"}
{"SMILES": "CCc1ccccc1C(=O)Nc1n[nH]c2c(C)c(F)c(C3C(C#N)=C(C)N(C)C(C)=C3C#N)cc12", "read-out": "cell-free assay", "method": "competition with immobilised ligand", "tested at": "1 µM", "quantity": "remaining binding", "value": "88%"}
{"SMILES": "Cc1nn(CC(F)(F)F)cc1Nc1nccc(NCCc2cnc[nH]2)n1", "read-out": "enzyme activity", "action": "inhibitor", "method": "radiometric", "tested at": "1 µM", "quantity": "remaining activity", "value": "94%"}
{"SMILES": "Nc1ncnc2occ(-c3ccc(NC(=O)Nc4cc(C(F)(F)F)ccc4F)cc3)c12", "read-out": "cell-free assay", "action": "inhibitor", "tested at": "20 µM", "quantity": "remaining signal", "value": "2.9%"}
{"SMILES": "Cc1ccc(NC(=O)c2ccc(CN3CCN(C)CC3)cc2)cc1Nc1nc(-c2cccnc2)cs1", "read-out": "cell-free assay", "tested at": "0.5 µM", "quantity": "remaining signal", "value": "101%"}
{"SMILES": "CCOCCn1cc(C(=O)Nc2ccc(-n3nc(-c4cccnc4)cc3C(F)(F)F)cn2)ccc1=O", "read-out": "cell-free assay", "method": "competition with immobilised ligand", "tested at": "1 µM", "quantity": "remaining binding", "value": "100%"}
{"SMILES": "O=C(NCCCNc1nc(Nc2cccc(NC(=O)N3CCCC3)c2)ncc1I)c1cccs1", "read-out": "enzyme activity", "action": "inhibitor", "method": "radiometric", "tested at": "1 µM", "quantity": "remaining activity", "value": "1%"}
{"SMILES": "CC(=O)N1CCC(c2ccc(C(=O)NC(=N)N)cc2C(F)(F)F)CC1", "read-out": "cell-free assay", "method": "competition with immobilised ligand", "tested at": "1 µM", "quantity": "remaining binding", "value": "100%"}
{"SMILES": "c1cc(CN2CCOCC2)cc(Nc2nccc(NCCc3cnc[nH]3)n2)c1", "read-out": "enzyme activity", "action": "inhibitor", "method": "radiometric", "tested at": "1 µM", "quantity": "remaining activity", "value": "82%"}
{"SMILES": "Cc1ccc(C(=O)NCc2ccsc2)cc1C#Cc1cn(C(C)C)c2ncnc(N)c12", "read-out": "enzyme activity", "action": "inhibitor", "tested at": "1 µM", "quantity": "activity vs control", "value": "8%"}
{"SMILES": "N#CCCc1ccc2c(c1)-c1[nH]c3ccc([N+](=O)[O-])cc3c1CC(=O)N2", "read-out": "cell-free assay", "tested at": "0.5 µM", "quantity": "remaining signal", "value": "18.4%"}
{"SMILES": "CN(C)c1ncnc(-c2ccc3nc(Nc4cc(CN5CCN(C(=O)CC(F)(F)F)CC5)ccn4)[nH]c3c2)c1Cl", "read-out": "cell-free assay", "method": "competition with immobilised ligand", "tested at": "1 µM", "quantity": "remaining binding", "value": "100%"}
